Test results: ChEMBL document CHEMBL1149659 (Bioorg Med Chem Lett, 2007)
In brackets after ≈: the same amount, converted by molar mass. Activity calls are given as the source filed them. No cut-off for these calls is given here.

Experiments:
3T3-L1 [1] = assay: Inhibition of mouse 3T3-L1 cell differentiation at 2 uM
3T3-L1 (Mus musculus) = assay: Inhibition of [1-14C]sodium acetate uptake in mouse 3T3-L1 cells at 2 uM
3T3-L1 [2] = assay: Inhibition of mouse 3T3-L1 cell differentiation by oil-red O staining method; format: functional
Summary of the method: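 Insulin-induced differentiation of 3T3-L1 pre-adipocytes into adipocytes; reduction in oil-red O stained cells judged under a microscope to give minimal inhibitory concentration.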

[3] = biological target: T1, Peroxisome proliferator-activated receptor gamma (Homo sapiens) (UniProt P37231); assay: Antagonist activity at pioglitazone-stimulated PPARgamma transcriptional activity in U2OS cells at 1 uM; format: functional, cell-based
T1 sequence (whole entry): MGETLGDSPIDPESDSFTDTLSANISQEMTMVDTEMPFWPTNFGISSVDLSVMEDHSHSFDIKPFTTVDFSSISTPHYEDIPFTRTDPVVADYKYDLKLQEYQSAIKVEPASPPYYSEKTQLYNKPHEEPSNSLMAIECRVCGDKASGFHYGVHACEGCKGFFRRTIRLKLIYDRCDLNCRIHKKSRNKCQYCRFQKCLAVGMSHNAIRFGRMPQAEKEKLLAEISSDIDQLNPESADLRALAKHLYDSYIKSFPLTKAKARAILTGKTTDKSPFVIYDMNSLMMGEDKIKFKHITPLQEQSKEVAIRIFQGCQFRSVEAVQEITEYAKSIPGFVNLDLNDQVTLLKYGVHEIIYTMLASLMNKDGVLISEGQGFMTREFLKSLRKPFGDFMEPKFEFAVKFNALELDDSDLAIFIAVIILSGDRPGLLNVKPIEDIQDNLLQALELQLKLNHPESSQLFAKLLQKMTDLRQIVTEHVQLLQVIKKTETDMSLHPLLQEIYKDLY
Summary of the method: (§1)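 U2OS cells transfected with PPARγ expression plasmid, matching reporter plasmid and pCMV-β-galactosidase as internal control; reporter transcriptional activity measured with or without 1 μM pioglitazone stimulation; means of triplicate cultures.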

[4] = biological target: T2, Peroxisome proliferator-activated receptor gamma (Homo sapiens, UniProt P37231); assay: Binding affinity to PPARgamma
T2 sequence (P37231 whole entry): T1 sequence (whole entry)

[5] = biological target: T1, Peroxisome proliferator-activated receptor gamma (Homo sapiens); assay: Activation of PPARgamma transcriptional activity in U20S cells at 0.01 to 1 uM; format: functional, cell-based; conditions: U2OS
Summary of the method: as §1

3T3-L1 [6] = assay: Stimulation of mouse 3T3-L1 cells differentiation at 2 to 4 uM in presence of guanosine; format: functional, cell-based
Summary of the method: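 3T3-L1 cells with 50 μM guanosine added to suppress IMPDH-related effects; adipocyte differentiation stimulation examined at 2–4 μM.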

3T3-L1 [7] = assay: Inhibition of mouse 3T3-L1 cell differentiation assessed as minimal effective concentration by oil-red O staining method

| SMILES | Activity (3T3-L1 [1]) | also measured |
| --- | --- | --- |
| COCCOCOc1c(C/C=C(\C)CCC(=O)OC)c(OC(=O)c2ccncc2)c(C)c2c1C(=O)OC2 | inactive |  |
| COC(=O)CC/C(C)=C/Cc1c(O)c(C)c2c(c1O)C(=O)OC2 | inactive |  |
| COCCOCOc1c(C/C=C(\C)CCC(=O)OC)c(O)c(C)c2c1C(=O)OC2 | inactive | inhibition (3T3-L1 (Mus musculus)): 10% |
| COC(=O)CC/C(C)=C/Cc1c(O)c(C)c2c(c1OS(=O)(=O)c1ccc(C)cc1)C(=O)OC2 | inactive |  |
| C/C=C/C1=CC(=O)[C@@H](O)[C@@H]1O [TERREIN] |  | MIC (3T3-L1 [2]): 81 µM (≈ 12.5 µg/mL) |
| COc1c(C)c2c(c(OC(C)=O)c1C/C=C(\C)CCC(=O)O)C(=O)OC2 | Active | Activity [3]: Active; inhibition (3T3-L1 (Mus musculus)): 86% |
| COC(=O)CC/C(C)=C/Cc1c(O)c2c(c(C)c1OC(=O)c1ccncc1)COC2=O | inactive | inhibition (3T3-L1 (Mus musculus)): 3% |
| COC(=O)CC/C(C)=C/Cc1c(O)c2c(c(C)c1OC)COC2=O | Active | Activity [3]: Active |
| CCOC(=O)COc1c(C)c2c(c(O)c1C/C=C(\C)CCC(=O)OC)C(=O)OC2 | inactive | inhibition (3T3-L1 (Mus musculus)): 0% |
| COC(=O)CC/C(C)=C/Cc1c(OC)c(C)c2c(c1OC)C(=O)OC2 | inactive |  |
| C/C(=C\Cc1c(O)c(C)c2c(c1O)C(=O)OC2)CCC(=O)O | inactive |  |
| COC(=O)CC/C(C)=C/Cc1c(O)c2c(c(C)c1OC(=O)c1cccnc1)COC2=O | inactive |  |
| COc1c(C)c2c(c(O)c1C/C=C(\C)CCC(=O)O)C(=O)OC2 [MYCOPHENOLIC ACID] | Active | Kd [4]: 110 µM; Activity [5]: Active; Activity (3T3-L1 [6]): Active; Activity (3T3-L1 [7]): 0.2 µM; Activity [3]: Active |
| CCOC(=O)COc1c(C)c2c(c(OCOCCOC)c1C/C=C(\C)CCC(=O)OC)C(=O)OC2 | inactive |  |
| COC(=O)CC/C(C)=C/Cc1c(OC)c(C)c2c(c1OS(=O)(=O)c1ccc(C)cc1)C(=O)OC2 | inactive |  |
| COCCOCOc1c(C/C=C(\C)CCC(=O)OC)c(OC(=O)c2cccnc2)c(C)c2c1C(=O)OC2 | inactive |  |
| COc1c(C)c2c(c(OC)c1C/C=C(\C)CCC(=O)O)C(=O)OC2 | inactive |  |
